This is a sample that favours compounds with a hit; in the whole collection about 11% have one here.
S1P3 ag: human S1P3 receptor agonists, primary screen, cell-based, primary and confirmation, NFAT-BLA reporter. activation, % at 4.5 µM. S1P3 NFAT-BLA reporter cells, agonism, FRET ratio; relative to 1 µM S1P, basal subtracted. AID 373, 2006. hit rate 0.1% among 60,000. Sphingosine 1-phosphate receptor 3 (Homo sapiens), Q99500;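 active = activation above the screen-wide mean plus 3 SD, cut at about 4.5% in these data, passing the limit was not always enough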
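Benchmarks: high control 1 µM S1P / System: stable CHO line with human S1P3, Gα16, NFAT-BLA reporter / Dosing: single compound concentration, 4.5 µM final / Timing: 4 h compound at 37 °C, 2 h substrate at RT / Measured by: FRET β-lactamase substrate fluorescence, excitation 405 nm, 460/535 nm emission ratio, background-subtracted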
D1 allo mod: D1 CRE-luciferase signal change, two-sided – cell-based, HEK293 D1, dopamine EC30, D1 allosteric modulator project, primary screen; D(1A) dopamine receptor (Homo sapiens), P21728; dopamine EC30 potentiation; actives deviate in either direction; B-score at 10 µM; hit rate 5.9% among 58,000; AID 641, 2007;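 active = luminescence count or its row- and column-corrected plate score outside the 99.7% band of the plate's sample wells, on either side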
Target sequence (P21728 whole entry, looked up): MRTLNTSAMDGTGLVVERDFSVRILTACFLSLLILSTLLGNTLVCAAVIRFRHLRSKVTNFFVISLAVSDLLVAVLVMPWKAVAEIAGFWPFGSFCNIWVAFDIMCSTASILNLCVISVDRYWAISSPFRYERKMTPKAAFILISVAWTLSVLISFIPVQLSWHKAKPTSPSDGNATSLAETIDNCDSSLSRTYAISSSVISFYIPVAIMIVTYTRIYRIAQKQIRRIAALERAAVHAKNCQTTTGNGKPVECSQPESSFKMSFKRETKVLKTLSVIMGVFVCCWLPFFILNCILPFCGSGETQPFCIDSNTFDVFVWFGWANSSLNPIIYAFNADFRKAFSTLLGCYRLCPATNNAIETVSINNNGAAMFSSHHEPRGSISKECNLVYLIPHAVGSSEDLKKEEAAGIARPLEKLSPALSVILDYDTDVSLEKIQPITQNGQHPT
S1P1 ag pot: S1P1 agonists and agonism potentiators, primary screen, cell-based, primary and confirmation screens, CRE-bla reporter. activation, % at 9.5 µM. Sphingosine 1-phosphate receptor 1 (Homo sapiens), P21453. AID 449, 2006. hit rate 0.57% among 56,000. S1P1 CRE-bla cells, forskolin, beta-lactamase FRET, potentiator mode; S1P1 agonist co-added at EC20, 2 nM; 100% = saturating reference agonist, 0% = basal;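 active = activation above a cutoff set at the mean activation of all tested compounds plus 3 SD, cut at about 54% in these data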;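 note: forskolin at 4 µM as EC80 and the EC20 agonist is SEW2871; 100% = SEW2871 at its EC100 plus forskolin at EC80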
M1 agonist: M1 muscarinic receptor agonists, primary screen, CHO-M1 cells, Fluo-4 calcium, agonist mode. AID 626, 2007. B-score at 10 µM. Fluo-4 calcium fluorescence; active compounds read high. hit rate 3% among 64,000;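 active = fluorescence rise, raw or as B-score row- and column-corrected plate score, outside the 99.7% band of its plate's samples, either direction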
M1 antagonist: antagonists of rat M1 muscarinic receptor. Muscarinic acetylcholine receptor M1 (Rattus norvegicus), P08482. CHO-M1 cells, Fluo-4 calcium, ACh EC80 antagonist mode; active compounds read low. B-score at 10 µM. hit rate 3.4% among 64,000;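 active = calcium fluorescence response, raw or row-and-column corrected B-score, differing from the plate sample mean either way at a set confidence level, mostly lower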
M1 antag conf: rat M1 muscarinic receptor antagonists, confirmation, CHO cells, Fluo-4 calcium, duplicate; shares compounds with M1 antagonist; ACh EC80 antagonism; active compounds read low; calcium response (max-min fluorescence) at 10 µM; hit rate 43% among 1,700;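 active = calcium response below the same-plate mean of wells given acetylcholine alone at its 80%-effect dose, minus 3 SD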;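 note: raw fluorescence intensity difference in arbitrary instrument units and not normalized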
mGluR4 antag: human mGluR4 response to M1 antagonist hits, M1 allosteric modulator project, cell-based, antagonist mode, secondary assay 1; fluorescence response (max-min) at 10 µM; CHO-mGluR4 calcium flux, Fluo-4 fluorescence, glutamate EC80; active compounds read low; hit rate 0.9% among 1,700; shares compounds with M1 antagonist;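 active = fluorescence response below the plate's average for near-maximal glutamate wells, less 3 SD of those wells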;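 note: raw unnormalized fluorescence span taken in the window right after glutamate addition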
* = called active by the depositor.

How did CCOCCCNC(=O)c1c(C)c(C(=O)OCC)n(C)c1C do in these assays?
S1P3 ag: -0.6; D1 allo mod: 0.298; S1P1 ag pot: -19.9; M1 agonist: 0.477; M1 antagonist: 0.633

How did Cc1ccc2c(c1)NC(=O)C(CC(=O)NCCCN1CCN(c3cc(Cl)ccc3C)CC1)O2 (stereo not given) do in these assays?
S1P3 ag: -0.2; D1 allo mod: -2.58*; S1P1 ag pot: 12.2; M1 agonist: -0.798; M1 antagonist: -2.1*; M1 antag conf: 332*; mGluR4 antag: 254

What do the screens show for `CCOc1ccccc1NC(=O)CN(c1ccc(C)cc1)S(=O)(=O)c1c(C)n[nH]c1C`?
S1P3 ag: 0.4; D1 allo mod: 0.342; S1P1 ag pot: 6.3; M1 agonist: -1.18; M1 antagonist: -2.39*; M1 antag conf: 530; mGluR4 antag: 242

Results for CCN(CC)Cc1cc(CC(C(N)=O)C(N)=O)ccc1OC ?
S1P3 ag: -1.2; D1 allo mod: -0.108; S1P1 ag pot: 10.0; M1 agonist: 1.07; M1 antagonist: -2.49*; M1 antag conf: 672; mGluR4 antag: 224

How did Cc1cc(C(=O)OCC(=O)NC2CCS(=O)(=O)C2)c(C)n1-c1ccccc1 (stereo not given) do in these assays?
S1P3 ag: -1.2; D1 allo mod: -1.03; S1P1 ag pot: 11.9; M1 agonist: 0.219; M1 antagonist: -1.67

How did Cc1cccc(OCC(=O)Nc2ccc3c(c2)OCO3)c1C do in these assays?
S1P3 ag: -1.7; D1 allo mod: 0.241; S1P1 ag pot: 13.7; M1 agonist: 0.0696; M1 antagonist: -0.00385

What do the screens show for `CCOC(=O)c1oc2ccccc2c1CSc1nnnn1-c1ccc(C)cc1`?
S1P3 ag: 2.9; D1 allo mod: 1.21; S1P1 ag pot: -2.6; M1 agonist: 0.378; M1 antagonist: 0.759

How did CN(C)CCNC(=O)Cn1nc(C(F)F)cc1C1CC1 do in these assays?
S1P3 ag: 0.3; D1 allo mod: -0.0833; S1P1 ag pot: -13.3; M1 agonist: 0.411; M1 antagonist: 0.331

How did Cn1c(=O)[nH]c(=O)c2c1nc(N1CCN(c3cccc(Cl)c3)CC1)n2CCCc1ccccc1 do in these assays?
S1P3 ag: -3.1; D1 allo mod: -0.913; S1P1 ag pot: 11.6; M1 agonist: -0.147; M1 antagonist: -0.0037

What do the screens show for `COc1ccc2cc(CN(CCO)C(=O)c3ccccc3F)c(=O)[nH]c2c1`?
D1 allo mod: -0.232; M1 agonist: -0.00747; M1 antagonist: -2.73*; M1 antag conf: 670; mGluR4 antag: 249

Results for CC(C)(NCc1ccccc1Cl)C(=O)O ?
S1P3 ag: -0.4; D1 allo mod: 0.023; S1P1 ag pot: -6.6; M1 agonist: -0.697; M1 antagonist: 0.123

Results for Cc1ccc2[nH]c(=O)c(-c3nc4cc(C)ccn4c3NCc3ccco3)cc2c1 ?
S1P3 ag: 0.5; D1 allo mod: -2.48; S1P1 ag pot: -11.2; M1 agonist: 0.0966; M1 antagonist: -3.26*; M1 antag conf: 412; mGluR4 antag: 217

What do the screens show for `O=C(C(Cc1ccccc1)n1cccc1)N1CCN(Cc2ccccc2)CC1` (stereo not given)?
S1P3 ag: -0.7; D1 allo mod: -0.436; S1P1 ag pot: -13.2; M1 agonist: 0.244; M1 antagonist: -16.4*; M1 antag conf: 18.2*; mGluR4 antag: 196

What do the screens show for `O=C(Nc1ccccc1N1CCCC1)c1ccc(Br)o1`?
S1P3 ag: -0.4; D1 allo mod: 0.399; S1P1 ag pot: -8.4; M1 agonist: 0.525; M1 antagonist: -0.519

What do the screens show for `CCOC(=O)C1CCCN(C(=O)c2cc3c(C)nc4ccccc4c3o2)C1` (stereo not given)?
S1P3 ag: -1.8; D1 allo mod: 0.967; S1P1 ag pot: -36.5; M1 agonist: -0.438; M1 antagonist: -2.68*; M1 antag conf: 486*; mGluR4 antag: 143*

What do the screens show for `CC(C)NC(=O)Cn1nnc(-c2cccc(NC(=O)c3ccccc3F)c2)n1`?
S1P3 ag: -0.7; D1 allo mod: -0.48; S1P1 ag pot: 28.9; M1 agonist: 0.575; M1 antagonist: -17*; M1 antag conf: 634; mGluR4 antag: 250

What do the screens show for `CC(=O)N1CCc2cc(Br)cc(S(=O)(=O)NCCCN3CCC(C)CC3)c21`?
S1P3 ag: -0.2; D1 allo mod: 0.299; S1P1 ag pot: 7.5; M1 agonist: 0.278; M1 antagonist: -3.67*; M1 antag conf: 638; mGluR4 antag: 238

What do the screens show for `O=C1C(=O)N(CCCN2CCOCC2)C(c2ccccn2)/C1=C(\O)c1ccc2c(c1)OCCO2` (stereo not given)?
S1P3 ag: 0.4; D1 allo mod: -0.365; S1P1 ag pot: -12.3; M1 agonist: 0.361; M1 antagonist: 0.617

What do the screens show for `N#Cc1c(NC(=O)c2cc(-n3cnnc3)ccc2Cl)sc2c1CCCC2`?
S1P3 ag: -1.0; D1 allo mod: -0.458; S1P1 ag pot: 36.0; M1 agonist: -0.512; M1 antagonist: -3.2*; M1 antag conf: 630; mGluR4 antag: 229

Results for CCC1(C)Cc2c(sc3c2c(=O)n(C)c2nnc(SCCc4ccccc4)n32)CO1 (stereo not given) ?
S1P3 ag: -0.8; D1 allo mod: 0.215; S1P1 ag pot: -20.1; M1 agonist: -1; M1 antagonist: -3.13*; M1 antag conf: 489*; mGluR4 antag: 244

How did CCCOc1ccc(N2CC(C(=O)NC(C)C)CC2=O)cc1 (stereo not given) do in these assays?
S1P3 ag: 0.0; D1 allo mod: 1.51; S1P1 ag pot: -4.1; M1 agonist: -0.687; M1 antagonist: -0.0696

Results for O=C(CN1CCCC1)N1CCCc2c1c(=O)oc1ccc(OCc3ccccc3)cc21 ?
S1P3 ag: -1.3; D1 allo mod: 0.248; S1P1 ag pot: 4.7; M1 agonist: -0.236; M1 antagonist: -2.46*; M1 antag conf: 384*; mGluR4 antag: 191

How did COC(=O)c1ccc(=O)n(Cc2ccc3c(c2)OCO3)c1 do in these assays?
S1P3 ag: -5.6; D1 allo mod: -0.123; S1P1 ag pot: 2.8; M1 agonist: -0.314; M1 antagonist: -0.113

Results for CCn1c(=O)cc(SCC(=O)N2CCN(Cc3ccc4c(c3)OCO4)CC2)c2ccccc21 ?
D1 allo mod: -0.771; M1 agonist: 0.33; M1 antagonist: -5.72*; M1 antag conf: 432*; mGluR4 antag: 236

What do the screens show for `Cc1cc(=O)oc2cc(OCc3ccc(S(=O)(=O)N4CCOCC4)cc3)ccc12`?
S1P3 ag: -1.7; D1 allo mod: 0.75; S1P1 ag pot: 3.8; M1 agonist: -0.343; M1 antagonist: 0.265

Bioassay records: PubChem, several laboratories
